In publication PMC7569488 (Science signaling, 2020):
Numbering of substitutions follows the chain as printed.

Tests used:
MKP3 and MKP1 = details: cited from earlier work
C2C12 myoblasts [1] = assay: C2C12 myoblast proliferation; assay type: cell-based, mouse; details: C2C12, 72 hr
MKP5 single mutant M431L = biological target: T1, MKP5 single mutant M431L (Homo sapiens, UniProt Q9Y6W6, M431L); assay: Malachite green assay, MKP5 M431L mutant; assay type: biochemical
T1 sequence (Q9Y6W6 320-467 M431L): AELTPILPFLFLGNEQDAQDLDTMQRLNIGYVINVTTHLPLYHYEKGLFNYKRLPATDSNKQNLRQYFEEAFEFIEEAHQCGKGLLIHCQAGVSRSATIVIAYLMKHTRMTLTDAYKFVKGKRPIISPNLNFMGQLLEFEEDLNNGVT

MKP3 = assay: DiFMUP phosphatase assay, MKP3; assay type: biochemical; details: DiFMUP substrate
JNK [2] = assay: JNK activation in C2C12 myoblasts; assay type: cell-based, mouse; details: highest concentration of Compound 1
Outline: (§1)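 C2C12 myoblasts (ATCC) were treated with test compound (0, 10, 25, 50 μM) overnight, serum-starved 4 h, lysed and immunoblotted. Antibodies: phospho-ERK1/2 Thr202/Tyr204, phospho-JNK Thr183/Tyr185, phospho-p38α Thr180/Tyr182, plus the matching total proteins. The pMAPK/MAPK ratio was quantified by direct fluorescence imaging. Four independent experiments; means ± SEM; two-tailed t-test.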

JNK [3] = assay: JNK phosphorylation in MEFs; assay type: cell-based, mouse
Outline: (§2)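 Mouse embryo fibroblasts were derived from Mkp5+/+ and Mkp5−/− embryos (days 13-14) and spontaneously immortalized. Cells were treated with test compound overnight, serum-starved 4 h, then stimulated with TGF-β1 (1 ng/ml) for 10 min. Lysates were immunoblotted for phospho- and total MAPK, and the ratio was quantified by fluorescence imaging. 3-6 independent experiments; means ± SEM; t-test.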

[4] = biological target: T2, MKP5 M431L/T432D double mutant (Homo sapiens, UniProt Q9Y6W6, M431L/T432D); assay: Malachite green assay, MKP5 M431L/T432D double mutant; assay type: biochemical; details: p38α MAPK phosphopeptide
T2 sequence (Q9Y6W6 320-467 M431L/T432D): T1 sequence (Q9Y6W6 320-467 M431L) with T113D

[5] = system: MKP5-CD Tyr^435 mutants (alanine, serine, tryptophan); assay: Binding and inhibition experiments with Tyr435 mutants; assay type: biochemical, human; details: Y435A, Y435S, Y435W
C2C12 myoblasts [6] = assay: C2C12 myoblast differentiation; assay type: cell-based, mouse; details: C2C12, 72 h
Outline: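 C2C12 myoblasts were plated in growth medium, then switched to DMEM with 0.1% FBS, 5 μg/mL insulin and 5 μg/mL selenium, plus DMSO vehicle or test compound. Differentiation ran 72 hr. Cells were stained with MF20 antibody (myosin heavy chain) and DAPI. Fusion index = % of nuclei in myotubes with ≥2 nuclei over total nuclei, counted from ≥10 fields. Means ± SEM; two-tailed t-test.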

MKP5-CD [7] = biological target: T3, MKP5-CD (Homo sapiens, UniProt Q9Y6W6); assay: Transient stopped-flow kinetic assay with DiFMUP; assay type: biochemical
T3 sequence (Q9Y6W6 320-467): T1 sequence (Q9Y6W6 320-467 M431L) with L112M

p38α MAPK [8] = assay: p38α MAPK phosphorylation in MEFs; assay type: cell-based, mouse
Outline: as §2

Solubility = assay type: physicochemical
PTP-1B = biological target: T4, PTP-1B (Homo sapiens, UniProt P18031); assay: Phosphatase selectivity assay, PTP-1B; assay type: biochemical
T4 sequence (P18031 1-435): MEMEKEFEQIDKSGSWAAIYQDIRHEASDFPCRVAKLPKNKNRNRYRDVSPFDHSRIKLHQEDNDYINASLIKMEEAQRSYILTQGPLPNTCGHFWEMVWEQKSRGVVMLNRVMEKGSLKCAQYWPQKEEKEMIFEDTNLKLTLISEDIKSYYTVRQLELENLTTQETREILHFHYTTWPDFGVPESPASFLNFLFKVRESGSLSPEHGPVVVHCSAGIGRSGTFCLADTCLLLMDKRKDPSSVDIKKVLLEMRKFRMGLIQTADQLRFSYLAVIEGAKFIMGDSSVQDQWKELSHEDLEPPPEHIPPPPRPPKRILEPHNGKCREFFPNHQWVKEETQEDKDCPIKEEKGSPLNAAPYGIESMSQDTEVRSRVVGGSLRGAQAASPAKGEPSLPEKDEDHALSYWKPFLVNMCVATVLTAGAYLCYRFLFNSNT

MKP5-CD [9] = biological target: T3, MKP5-CD; assay: DiFMUP steady-state kinetic assay; assay type: biochemical; details: DiFMUP substrate
MKP7 = assay: p38α MAPK phosphopeptide phosphatase assay, MKP7; assay type: biochemical; details: p38α MAPK phosphopeptide substrate
Outline: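 MKP7-CD (residues 156-301) and MKP5-CD were E. coli-expressed and thrombin-cleaved. Each was assayed with the p38α MAPK diphosphopeptide DDE(Nle)(pT)G(pY)VATR, and released phosphate was detected by malachite green. Activity was normalized to DMSO control and fit to a hyperbolic inhibition equation. The IC50 for MKP7-CD was compared with the IC50 for MKP5-CD.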

[10] = system: MKP5 mutants M431L, T432D and M431L/T432D; assay: Binding affinity for Met431/Thr432 mutants; parameters: species or system human
Smad2 = assay: TGF-β1-mediated Smad2 phosphorylation in MEFs; assay type: cell-based, mouse; details: TGF-β1 1 ng/ml 10 minutes
MKP5 single mutant T432D = biological target: T5, MKP5 single mutant T432D (Homo sapiens, UniProt Q9Y6W6, T432D); assay: Malachite green assay, MKP5 T432D mutant; assay type: biochemical
T5 sequence (Q9Y6W6 320-467 T432D): T1 sequence (Q9Y6W6 320-467 M431L) with L112M, T113D

ERK1/2 [11] = assay: ERK1/2 activation in C2C12 myoblasts; assay type: cell-based, mouse; details: even at the highest concentration
Outline: as §1

MKP5-CD [12] = biological target: T3, MKP5-CD; assay: Malachite green phosphatase assay with p38α MAPK phosphopeptide substrate; assay type: biochemical
MKP5-CD [13] = biological target: T3, MKP5-CD; assay: Phosphate sensor steady-state kinetic assay with full-length p38α MAPK substrate; assay type: biochemical
p38α MAPK [14] = assay: p38α MAPK activation in C2C12 myoblasts; assay type: cell-based, mouse; details: highest concentration of Compound 1, dose-dependent
Outline: as §1

ERK1/2 [15] = assay: ERK1/2 phosphorylation in MEFs; assay type: cell-based, mouse; details: Mkp5−/− MEFs
Outline: as §2

For `O=C1/C(=C/c2ccccc2)C(NC2CCCCC2)c2ccccc21` (centres unmarked) [BCI], the “relative potency MKP3 versus MKP1” value (MKP3 and MKP1) is listed as “relative equipotency”.

For `CSc1scc2c1-c1nc(SCC(=O)C(C)(C)C)ncc1CC2` [Compound 1, 3,3-dimethyl-1-((9-(methylthio)-5,6-dihydrothieno[3,4-h]quinazolin-2-yl)thio)butan-2-one], the “myoblast proliferation (BrdU-positive cells)” value (C2C12 myoblasts [1]) was “did not affect C2C12 myoblast proliferation”, the IC50 (MKP5 single mutant M431L) was 99 µM and the “increase in IC50 for MKP3 relative to MKP5” value (MKP3) was “at least 16 fold”. The JNK activation (JNK [2]) was “up to 2 fold”, the “phosphorylation of JNK” value (JNK [3]; Mkp5−/− MEFs) was “did not result in additional phosphorylation” and the “phosphorylation of JNK” value (JNK [3]; wild type MEFs) was “dose-dependent increase”. The “inhibition of MKP5 M431L/T432D double mutant” value [4] was “nearly abolished inhibition”, the “binding to and inhibition of Tyr435 mutants” value [5] was “capable of binding to and inhibiting the activity of only the Y435W mutant” and the “myoblast differentiation (myotube fusion index)” value (C2C12 myoblasts [6]) was “significantly increased”. The “fold change of burst rate (k1)” value (MKP5-CD [7]; 20 and 40 μM Compound 1) was 7 fold, the “burst rate (k1) in the presence of Compound 1” value (MKP5-CD [7]; 20 and 40 μM Compound 1 (8.4 ± 0.2 s^−1 without)) was 1.2 ± 0.02 s⁻¹ and the “phosphorylation of p38α MAPK” value (p38α MAPK [8]; Mkp5−/− MEFs) was “did not result in additional phosphorylation”. For the same molecule, the “phosphorylation of p38α MAPK” value (p38α MAPK [8]; wild type MEFs) was “dose-dependent increase”, the solubility (Solubility) was “modest solubility” and the IC50 (PTP-1B) was > 100 µM. The “α (mixed mechanism of inhibition)” value (MKP5-CD [9]) was 4.2, the “increase in IC50 for MKP7 relative to MKP5” value (MKP7) was “at least 16 fold” and the “binding affinity for M431L, T432D and M431L/T432D mutants” value [10] was “Concomitant reductions in the binding affinity”. For the same molecule, the “TGF-β1-mediated Smad2 phosphorylation” value (Smad2; Mkp5+/+ MEFs) was “inhibited TGF-β1-mediated Smad2 phosphorylation”, the “TGF-β1-mediated Smad2 phosphorylation” value (Smad2; Mkp5−/− MEFs) was “failed to inhibit Smad2 phosphorylation further” and the IC50 (MKP5 single mutant T432D) was 61 µM. The “activation of ERK1/2” value (ERK1/2 [11]) was “did not alter the activation of ERK1/2”, the IC50 (MKP5-CD [12]; IC50 against MKP5-CD, p38α MAPK phosphopeptide substrate) was ~3.9 µM and the “extent of inhibition of MKP5-CD phosphatase activity” value (MKP5-CD [12]; p38α MAPK phosphopeptide) was “did not fully inhibit”. The Ki (MKP5-CD [13]) was 8.9 ± 2.2 µM, the “α (mixed-mechanism inhibition)” value (MKP5-CD [13]; full-length p38α MAPK substrate) was “≈ 17.4” and the “activation of p38α MAPK” value (p38α MAPK [14]) was “up to 4 fold”. The ERK1/2 phosphorylation (ERK1/2 [15]) was “unaffected”.
